Source: PubChem BioAssay
CSN deneddyl inh: CSN deneddylation inhibition. inhibition, % at 12.5 µM. Q92905. Purified CSN, SCF-Nedd8-OG deneddylation, fluorescence polarization. 360,000 tested, 0.38% active;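 active = pattern-corrected inhibition above about 35%, with an unprinted fluorescence ratio check between 0.5 and 1.5, limit read from the data, passing the limit was not always enough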;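 note: 0% = enzyme with substrate and 100% = substrate without enzyme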
Target sequence (Q92905 whole entry, looked up, one chain of several): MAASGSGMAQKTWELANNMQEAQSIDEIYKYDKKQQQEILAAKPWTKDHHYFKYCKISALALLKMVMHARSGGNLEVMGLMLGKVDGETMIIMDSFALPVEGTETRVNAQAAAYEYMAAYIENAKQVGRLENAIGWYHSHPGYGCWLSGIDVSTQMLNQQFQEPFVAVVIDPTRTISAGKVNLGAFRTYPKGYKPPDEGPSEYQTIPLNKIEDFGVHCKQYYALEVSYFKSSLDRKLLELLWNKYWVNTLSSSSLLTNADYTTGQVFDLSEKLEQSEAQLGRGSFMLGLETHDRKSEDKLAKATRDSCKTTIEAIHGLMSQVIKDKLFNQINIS
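assay system = purified human Csn5 enzyme expressed in HEK293T cells | amount = 0.24 nM enzyme | buffer or medium = Tris/NaCl/DTT buffer, pH 7.5 | reagent = 10 nM SCFSkp2-Nedd8OG | compound = one concentration, 12.5 µM, 0.25% DMSO | times = 90 min reaction at room temperature | signal = FP | read-out basis = % inhibition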
Exocytosis inh: blocks lytic granule exocytosis. TALL-104 LAMP-1 surface exposure, flow cytometry; cells stimulated with thapsigargin and PMA. inhibition, % at 10 µM. 360,000 tested, 0.66% active. AID 651702;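 active = inhibition above about 55%, limit read from the data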
Myeloid diff 2: compounds promoting myeloid differentiation; ER-HoxA9 myeloid progenitors, lysozyme-GFP differentiation, flow cytometry; calls only at 10 µM; 360,000 tested, 1% active; AID 624256;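 active = normalized GFP-positive differentiation at or above the plate's own cutoff, the solvent-only control mean plus 3 SD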;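 note: cells exposed to compound for four days before flow analysis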
HNF4A DNA FP: change in binding of human HNF4 alpha to DNA; HNF4a-FITC DNA binding, fluorescence polarization, 1 h; activity change, % at 10 µM; 360,000 tested, 0.3% active; P41235; in the data active = activity change above about 30%, passing the limit was not always enough
Starred values were filed as active, the others as inactive; i = inactive; ? = inconclusive; . = not tested or not shown; + = active, no number; ! = not confirmed by another sample. Only some compounds are listed: those with a hit (about 2.2% of all), similar ones and a draw of the others.

SMILES | CSN deneddyl inh | Exocytosis inh | Myeloid diff 2 | HNF4A DNA FP
Nc1nc(CN2CCC(Cc3ccccc3)CC2)nc(Nc2ccccc2)n1 | 0 | 1 | i | 54*
CCCc1nnc(NC(=O)c2cc3ccccc3o2)s1 | 0 | 3 | + | 0
COc1ccc([C@H]2CC(=O)C=C(c3cc(Br)ccc3OC)C2)cc1 | 7 | 6 | + | -3
Cc1ccc(OCC(=O)Oc2cccc(C)c2C)cc1 | -3 | 1 | i | 3
Cc1ccnc(NS(=O)(=O)c2ccc(NC(=O)Cc3c(F)cccc3Cl)cc2)n1 | 0 | 0 | i | 48*
O=C(COc1ccc(/C=N/NC(=O)c2ccccc2O)cc1)Nc1ccc([N+](=O)[O-])cc1 | 43* | -5 | i | -4
Cc1c(C(c2ccccc2O)c2c(C)n(C)n(-c3ccccc3)c2=O)c(=O)n(-c2ccccc2)n1C | 4 | -3 | + | -1
CCN(C(=O)c1ccc(C(C)(C)C)cc1)c1nnc(Cn2nnc3ccccc32)s1 | -3 | 5 | + | 3
CCOc1ccc2nc(NC(=S)N(C)C)sc2c1 | 0 | -5 | + | 4
Cc1cc(C)c2cc(C#N)c(N3CCCN(C(=O)c4cnccn4)CC3)nc2c1 | 0 | 32 | + | 5
COc1ccc(-c2cc(-c3ccco3)[nH]c(=O)c2C#N)cc1 | 14 | -8 | i | -2
O=C(/C=C/c1cn(-c2ccccc2)nc1-c1cccnc1)N1CCCCC1 | -3 | 0 | i | -2
COc1ccc(NC(=O)C2=CC(c3cccs3)=NS(=O)(=O)N2C)cc1 | 1 | -2 | + | -6
COc1ccc(C2=NN(C(=O)c3ccccc3)C(c3ccc(OC)c(OC)c3)C2)c(OC(C)=O)c1 (centres undefined) | 4 | -4 | i | 7
COc1cccc(/C=N/NC(=O)c2ccc(-c3ccccc3)cc2)c1O | 3 | 59* | ? | 0
Cc1ccccc1Cn1c(=N)n(CC(O)c2ccco2)c2ccccc21 (centres undefined) | -2 | -4 | i | 0
Cc1ccc(S(=O)(=O)CCC(=O)OCc2nnc(-c3ccc([N+](=O)[O-])cc3)o2)cc1 | -4 | -2 | i | 2
O=C(NCc1ccc2c(c1)OCO2)C1CCCN(S(=O)(=O)c2cccc3cccnc23)C1 (centres undefined) | -3 | 5 | + | 3
CCOc1cc(/C=C2/C(=N)N3C(=NC2=O)SN=C3S(=O)(=O)C(C)C)ccc1OC(=O)c1ccco1 | 28 | -1 | i | 39*
COc1ccc(C(=O)Nc2ccc(-c3ccc(C)o3)cc2)cc1S(=O)(=O)N1CCOCC1 | -1 | 72* | i | -2
CC(Nc1ccc(Br)cc1)C(=O)Nc1cccc(S(=O)(=O)N2CCOCC2)c1 (centres undefined) | -2 | -2 | i | -3
O=C(C[C@H]1CC[C@H](NC(=O)C2CCOCC2)[C@@H](CO)O1)NCc1ccncc1 | 1 | 3 | i | -1
CC(C)CC(=O)Nc1ccc(-c2cn3ccsc3n2)cc1 | 2 | -2 | i | 3
O=C(/C=C/c1cccs1)NNC(=O)c1ccccc1 | 0 | 0 | i | 0
Cc1cc(C)nc(Sc2ccc(/C=C(\C#N)C(=O)Nc3ccccc3)o2)n1 | 9 | 0 | i | 71*
SMILES | CSN deneddyl inh | Exocytosis inh | Myeloid diff 2 | HNF4A DNA FP
CCCn1c(SCC(=O)NC2CCC(C)CC2)n[nH]c1=O (centres undefined) | 1 | -12 | i | 0
N#Cc1cc(Oc2ccccc2)c(-n2nnc3ccccc32)cc1C#N | 1 | -4 | i | 4
CC1CCCC(C)N1C(=O)/C=C/c1ccc(S(=O)(=O)N2CCOCC2)cc1 (centres undefined) | 0 | -9 | i | -2
Cc1ccc(SCc2c(C(=O)N/N=C/c3ccc4c(c3)OCO4)nnn2-c2nonc2N)cc1 | 19 | 79* | i | 0
CC(=O)Nc1ccc(NC(=O)c2ccnn2C)cc1 | 1 | 0 | i | 0
O=C1/C(=C\c2ccc(O)cc2)SC(=S)N1Cc1ccccc1 | 96 | 1 | + | 94*
O=C(O)C1CCN(C(=O)c2ccco2)CC1 | -8 | 2 | i | 1
COc1cccc(C(=O)Nc2ccc(N(C)C)cc2)c1OC | 1 | 1 | + | 0
Cc1ccc2nc3c(cc(C(=O)NCCc4ccccc4)c(=N)n3CCN3CCOCC3)c(=O)n2c1 | 2 | 24 | + | -1
S=C(NCCN(C1CCCCC1)C1CCCC1)Nc1cccc(Cl)c1 | -2 | 1 | + | 3
C/C(=N\NS(=O)(=O)c1ccc(Cl)c([N+](=O)[O-])c1)c1cc2ccccc2o1 | 1 | -2 | i | -2
O=C(O)C1C2C=CC(O2)C1C(=O)Nc1cccc(C(F)(F)F)c1 (centres undefined) | -1 | -4 | i | -3
Cc1cc(C)c(C#N)c(Sc2nc(C)c([N+](=O)[O-])c(C)c2C#N)n1 | 4 | -1 | + | 2
Cc1ccc(-c2nnc(N3CCN(C(=O)COc4cccc(C)c4)CC3)c3ccccc23)cc1 | -1 | 7 | + | -3
COc1ccc(CN2CC(=O)N3[C@H]4c5ccccc5OC[C@@H]4[C@H](c4ccccc4)[C@]3(C)C2=O)cc1 | -4 | 9 | i | -16
CSc1ccc(C2NC(=O)c3c(sc4c3CCN(C)C4)N2)cc1 (centres undefined) | 46* | 8 | i | 54
COc1ccc(CS(=O)(=O)/C(Cl)=C(/Cl)C(=O)Nc2ccc(OC)nc2)cc1 | 11 | 84* | ? | 3
COc1cc(OC)c2c(-c3cccc(-c4cccc(C)c4)c3)cc(=O)oc2c1 | -3 | 0 | + | -3
N=c1c2c(n(Cc3ccc(Cl)cc3)c3c1CCC3)CCC2 | 0 | 1 | i | 42*
COc1ccc2c(CC(=O)N3CCN(S(=O)(=O)c4ccc(F)cc4)CC3)coc2c1 | 5 | 3 | + | -5
NC(=O)N/N=C/c1ccc(N2CCOCC2)s1 | 5 | -2 | i | 71*
CCn1cnc2cc(NCc3ccc(OC)cc3)ccc21 | -4 | -2 | i | -3
CCN1CCc2c(sc(NC(=O)c3ccc(C(=O)c4ccccc4)cc3)c2C(N)=O)C1 | 3 | 12 | i | 5
O=C1/C(=C\c2ccccc2)CN(C(=O)CCN2CCCCC2)C/C1=C/c1ccccc1 | 2 | 83* | ? | -4
COc1ccccc1CNC(=O)[C@H](C)NC(=O)C1CCN(C(=O)[C@@H]2CCCN2C(=O)OC(C)(C)C)CC1 | 1 | 5 | i | 3
SMILES | CSN deneddyl inh | Exocytosis inh | Myeloid diff 2 | HNF4A DNA FP
O=C(CN1CCCN(S(=O)(=O)c2ccc(F)cc2)CC1)Nc1c(Cl)cccc1Cl | 109* | -3 | i | 2
Cc1ccccc1Cn1c(=O)n(-c2ccccc2)c(=O)c2ccc(C(=O)NCc3ccco3)cc21 | 3 | 4 | i | 3
CCOC(=O)N1CCC(NC(=O)CS(=O)(=O)Cc2nc(-c3ccccc3C)oc2C)CC1 | -3 | -6 | + | 1
NC(=O)c1ccc(NC(=O)COC(=O)C2(c3cccc(F)c3)CCCC2)cc1 | 1 | -2 | i | -1
Cc1cc(N/N=C/c2ccc(O)cc2)c2cccc(C)c2n1 | 0 | 31 | i | -5
CC1CN(S(=O)(=O)c2ccc(C(=O)Nc3nnc(-c4ccco4)o3)cc2)CC(C)O1 (centres undefined) | -1 | -1 | i | 0
COc1ccc(NC(=O)CCS(=O)(=O)c2ccc(Cl)cc2)cc1 | 3 | 1 | + | 0
Oc1[nH]c(=S)sc1/C=C1\C(c2ccccc2)=Nc2ccccc21 | 24 | -2 | i | 95*
